Sampled rows, rich in hits. Any-hit rate of the full collection: about 5%.
XBP1 UPR activ = adaptive UPR (XBP1) activation | CHO-XBP1 luciferase reporter, IRE1-XBP1 UPR activation, luminescence; percent of tunicamycin response, DMSO as zero | actives 0.33% (n = 330,000) | activation, % at 20 µM | AID 463104;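 active means versus positive control, 20 µM dose yields 30% or more activation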
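Material: IRE1-XBP1 luciferase reporter CHO line / Quantity: one thousand reporter cells per well / Buffer or medium: F12 with 10% serum / Compound: 20 µM single concentration, DMSO 1% / Times: 6 h treatment, 37 °C / Detection: Steady-Glo luciferase glow luminescence, 10 min after reagent addition / Benchmarks: tunicamycin high, DMSO low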
T cruzi inh = T. cruzi replication inhibition; actives 1.4% (n = 300,000); T. cruzi beta-gal in NIH3T3, luminescence, 90 h; inhibition, % (test concentration not listed);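 active means mean inhibition across valid replicates above about 55%, limit read from the data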;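 further: signal also drops with host cell toxicity which is not excluded here; higher percent means less beta-gal luminescence so fewer parasites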
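Test system: β-gal T. cruzi (Tulahuen C4) inside NIH/3T3 cells / Quantity: 5,000 cells/well / Measured by: luminescence from GalScreen with 0.05% NP40, read after 60 min / Medium: DMEM plus 2% FBS / Measure: parasite load inhibition, % / Reagent: Tulahuen C4 trypomastigotes, 5000/well / Schedule: co-culture of at least 90 h after 3 h attachment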
Mdm2-MdmX inh = human Mdm2/MdmX binding inhibition. actives 3% (n = 330,000). O15151+Q00987. inhibition, % at 8 µM. SaOS-2 split-luciferase Mdm2/MdmX complementation, luminescence;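 active means inhibition of at least 50% at 8 µM in the primary screen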
Target sequence (O15151 whole entry, looked up): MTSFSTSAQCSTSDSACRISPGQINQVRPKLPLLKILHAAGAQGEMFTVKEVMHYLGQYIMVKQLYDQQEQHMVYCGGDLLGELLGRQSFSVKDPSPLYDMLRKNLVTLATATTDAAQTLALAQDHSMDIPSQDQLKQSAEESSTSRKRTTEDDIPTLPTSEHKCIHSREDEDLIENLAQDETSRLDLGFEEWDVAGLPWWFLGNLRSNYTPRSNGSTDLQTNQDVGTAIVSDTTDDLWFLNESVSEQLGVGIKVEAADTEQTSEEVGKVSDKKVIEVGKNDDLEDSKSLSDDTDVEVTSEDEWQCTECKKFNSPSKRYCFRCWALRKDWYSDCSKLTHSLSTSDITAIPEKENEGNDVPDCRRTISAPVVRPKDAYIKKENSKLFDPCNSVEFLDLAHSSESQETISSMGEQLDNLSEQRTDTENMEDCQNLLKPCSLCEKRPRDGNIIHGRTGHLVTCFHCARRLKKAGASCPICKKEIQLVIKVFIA
Target sequence (Q00987 whole entry, looked up): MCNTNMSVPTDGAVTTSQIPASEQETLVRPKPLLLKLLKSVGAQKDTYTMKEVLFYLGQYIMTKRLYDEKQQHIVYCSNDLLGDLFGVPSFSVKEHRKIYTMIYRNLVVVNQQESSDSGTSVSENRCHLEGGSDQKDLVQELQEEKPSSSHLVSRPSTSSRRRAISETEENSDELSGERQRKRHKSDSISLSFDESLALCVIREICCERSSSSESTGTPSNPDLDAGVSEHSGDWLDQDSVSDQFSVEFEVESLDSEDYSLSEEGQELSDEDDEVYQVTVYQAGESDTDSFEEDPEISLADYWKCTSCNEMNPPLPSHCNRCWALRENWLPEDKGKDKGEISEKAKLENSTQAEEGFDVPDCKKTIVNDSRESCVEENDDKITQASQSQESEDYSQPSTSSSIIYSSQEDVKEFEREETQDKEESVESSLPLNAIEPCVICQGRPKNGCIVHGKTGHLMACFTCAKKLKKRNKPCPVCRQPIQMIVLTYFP
UPR CHOP act = apoptotic UPR (CHOP) activation. CHO-CHOP luciferase reporter, luminescence; percent of tunicamycin response over DMSO baseline. AID 449763. actives 0.34% (n = 330,000). activation, % at 10 µM;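 active means at 10 µM dose, activation of 40% or more, normalized to positive control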
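Material: CHO-CHOP cells, stable luciferase reporter of PERK-eIF2a-CHOP signalling; quantity: 500 reporter cells seeded per well; buffer or medium: F12 medium containing 10% fetal bovine serum; compound: one dose, 10 µM in 0.5% DMSO; incubation: 6 h compound treatment, 37 °C; measured by: Steady-Glo luciferase luminescence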
CSC inhib = cancer stem cell inhibition; cancer stem cell-like cells viability, luminescence; inhibition, % at 7.5 µM; actives 1.1% (n = 300,000); AID 2717; in the data active means inhibition above about 75%; tested in HMLE shEcad cells
Beta cell apopt = beta cell apoptosis inhibition; INS-1E cytokine-induced death, ATP luminescence, 48 h; percent of positive-control rescue, neutral wells zero; protection from apoptosis, % (concentration not given with the values); actives 0.8% (n = 300,000);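 active means Every replicate reaches about 75%, or at least half do and their mean reaches it too, limit read from the data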;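 further: higher means more ATP so stronger rescue from cytokine killing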
Mdm2-MdmX conf = human Mdm2/MdmX binding inhibition, confirmed. shares compounds with Mdm2-MdmX inh. luminescent assay. inhibition, % at 8 µM. actives 55% (n = 10,000); in the data active means inhibition above about 40%
FLuc counter = counter-screen for Mdm2/MdmX inhibitors: full-length luciferase; shares compounds with Mdm2-MdmX inh; SaOS-2 full-length luciferase counterscreen, luminescence; inhibition, % at 8 µM; actives 77% (n = 6,200);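 active means mean inhibition at 8 µM reaching about 37%, which flags the compound as non-specific, limit read from the data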;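 further: p53-null SaOS-2 cells with luciferase driven by a doxycycline-inducible promoter; compound on cells about two nights before reading with doxycycline added after day one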
Hits are given with their value; n = inactive; u = inconclusive; x = no result shown.

SMILES | XBP1 UPR activ | T cruzi inh | Mdm2-MdmX inh | UPR CHOP act | CSC inhib | Beta cell apopt | Mdm2-MdmX conf | FLuc counter
CCn1cc([N+](=O)[O-])c(C(=O)N2N=C(c3cccc4ccccc34)CC2c2ccccc2O)n1 (stereo not drawn) | n | n | 52 | n | n | n | 41 | 75
CCn1nc([N+](=O)[O-])c(C(C#N)c2nc3cc(C(F)(F)F)ccc3s2)c(Cl)c1=O (stereo not drawn) | n | n | 76 | n | 112 | n | 72 | 50
COc1cc(/C=C(\C#N)c2nc3ccc(C)cc3[nH]2)c([N+](=O)[O-])cc1OC | n | n | n | n | n | n | x | x
Cc1ccc(S(=O)(=O)CCc2nc3ccccc3n2CCC#N)cc1 | n | n | 61.9 | n | n | n | n | n
COc1cccc(-c2cc(C(=O)Nc3cc(C)nn3-c3ccccc3)no2)c1 | n | n | 65 | n | n | n | n | x
N/C(=N\OC(=O)c1ccc2c(c1)OCO2)c1ccc(Cl)cc1 | n | n | 82 | n | n | n | n | x
N#Cc1c(SCC(=O)Nc2ccc(Cl)cc2Cl)sc2c(O)cc(=O)[nH]c12 | n | n | 62.2 | n | n | n | n | x
COc1cccc(NC(=O)CSc2nc3n[nH]c(C)c3c(=N)n2-c2cccc(OC)c2)c1 | n | n | n | n | n | n | x | x
C/C(COc1ccccc1)=N\NC(=O)c1nnn(-c2nonc2N)c1CSc1ccccc1 | n | n | n | n | n | n | x | x
COc1ccccc1NC(=O)Cn1cc(C(=O)C(=O)N2CCOCC2)c2ccccc21 | n | n | n | n | n | n | x | x
CCc1[nH]nc(C(=O)NC2CCCc3c2cnn3-c2cc(C)cc(C)c2)c1C (stereo not drawn) | n | n | 76.4 | n | n | n | 81.1 | 95.2
COc1ccc(/C=C2/Sc3ccc(C(=O)NCCN4CCCCCC4)cc3NC2=O)cc1 | n | n | 100 | n | n | x | 88 | n
C=C/C(C)=C/C[C@H]1C(=C)CCC2[C@](C)(C(=O)O)CCC[C@@]21C (stereo partly drawn) | n | x | n | n | n | n | x | x
O=C(Nc1nc(-c2ccncc2)cs1)c1ccc(F)cc1 | n | n | 66 | n | n | n | n | x
Cc1cc(OC(F)F)ccc1NC(=O)Nc1ccc([N+](=O)[O-])cc1 | n | n | 95.7 | n | n | n | 86.2 | 47.0
O=C(COc1ccc2ccc(=O)oc2c1)Nc1cccnc1 | n | n | n | n | n | n | x | x
CC[C@@H]1CC=C[C@H]2[C@H]1C(=O)N(Cc1ccccc1)[C@H]2c1cc(C)ccc1F | n | n | 54.2 | n | x | x | 42.0 | 48.9
CC(=O)NS(=O)(=O)c1ccc(NC(=O)/C=C/c2cn(-c3ccccc3)nc2-c2ccccc2)cc1 | n | n | n | n | n | n | x | x
CS(=O)(=O)c1ccc(Cl)c(C(=O)OCC(=O)NC2CCCCCCC2)c1 | n | x | n | n | x | n | x | x
CCn1c(SCC(N)=O)nnc1-c1ccc2c(c1)OCO2 | n | n | n | n | n | n | x | x
Cc1ccc(S(=O)(=O)c2nnn3c2nc(N2CCOCC2)c2ccccc23)cc1 | n | n | n | n | n | n | x | x
CCOc1ccc(NC(=O)c2cc(Cl)nc3ccccc23)cc1 | n | n | 50.6 | n | n | n | n | 62.2
CCN(CC)c1ccc(-c2nnc(SCC(=O)Nc3ccccc3C#N)n2-c2ccccc2)cc1 | n | n | n | n | n | n | x | x
Cc1cc(C)nc(N(C#N)CCOc2ccc(Cl)cc2)n1 | n | n | n | n | n | n | x | x
NC(=O)N/N=C\c1cc(Br)ccc1O | n | n | n | n | x | x | x | x
SMILES | XBP1 UPR activ | T cruzi inh | Mdm2-MdmX inh | UPR CHOP act | CSC inhib | Beta cell apopt | Mdm2-MdmX conf | FLuc counter
CC(=O)Nc1nnc(SCC(=O)c2ccc3c(c2)Cc2ccccc2-3)s1 | n | n | n | n | n | n | x | x
CCOC(=O)c1sc2ncnc(N3CCN(C(=O)OCC)CC3)c2c1C | n | n | n | n | x | n | x | x
COc1ccc(-c2cc(C(=O)N3CC4(C)CC3CC(C)(C)C4)no2)cc1 (stereo not drawn) | n | n | n | n | u | n | x | x
NC(=O)CSc1oc(-c2ccco2)nc1S(=O)(=O)c1ccc(Br)cc1 | n | n | n | n | n | n | x | x
O=C(CSc1ccccc1F)NCC(c1cccs1)N1CCOCC1 (stereo not drawn) | n | x | n | n | n | n | x | x
CCN(CC)CCCNC(=O)c1cc(-c2ccccc2)c(N2CCCCC2)s1 | n | n | 75.5 | n | 83.2 | n | 54.5 | 66.1
CC(=O)OCCCNc1cc(Sc2nc3ccccc3s2)c2nonc2c1[N+](=O)[O-] | n | 69.5 | 100.4 | n | 75.9 | n | 76.5 | 52.1
CN1CCN(c2ccc(NC(=O)c3ccc(-c4ccc(Cl)cc4)o3)cc2)CC1 | n | n | 100 | n | 105 | n | 48 | 77
CN(C)CCNC(=O)c1ccc(COc2ccc(Cl)cc2Cl)cc1 | n | n | 62 | n | n | n | n | x
CC(=O)NS(=O)(=O)c1ccc(NC(=O)CSc2ccc(C)cc2)cc1 | n | n | n | n | n | x | x | x
CCC(=O)Nc1ccc(S(=O)(=O)N2CCc3ccccc32)cc1 | n | n | n | n | n | n | x | x
Cc1ccc(-c2nnc(CSc3nnc(COc4cccc5ccccc45)n3-c3ccccc3)o2)cc1 | n | n | 63 | n | x | n | n | x
O=c1[nH]c(CCl)nc2cc(-c3ccc(F)cc3)sc12 | n | n | 94 | n | n | n | n | x
Cc1onc(C(=O)N2CCN(C(c3ccccc3)c3ccccc3)CC2)c1[N+](=O)[O-] | n | n | 71.4 | n | n | n | 88.3 | 51.9
CCOC(=O)C1=C(C)N=C2c3ccccc3C(=O)C2C1c1ccccc1 (stereo not drawn) | n | n | n | n | n | n | x | x
Oc1cc(-n2cccn2)c(O)cc1-n1cccn1 | x | n | x | x | n | n | x | x
O=C(Nc1cccnc1)c1cccs1 | n | n | 77.3 | n | n | 89.0 | 70.2 | 39.5
CC1=C(C(=O)Nc2ccccc2)C(c2ccco2)C(C#N)=C(SCC(=O)Nc2cccc(C)c2C)N1 (stereo not drawn) | n | n | 69 | n | n | n | 42 | 79
CC(CCc1ccccc1)NC(=O)CCC1CCCC1 (stereo not drawn) | n | n | n | n | n | n | x | x
COCCN(C(=O)CNC(=O)c1ccco1)C(C(=O)NC1CCCC1)c1cccc(OC)c1 (stereo not drawn) | n | n | n | n | x | n | x | x
Cc1ccc(N(CC(=O)NCCc2ccc(F)cc2)S(=O)(=O)c2ccc(Cl)c([N+](=O)[O-])c2)c(C)c1 | n | n | 100 | n | 80 | n | n | x
O=C(Cc1ccc(S(=O)(=O)N2CCOCC2)s1)Oc1ccc(F)cc1 | n | n | n | n | n | n | x | x
C=CCSc1nsc(NC(=O)Nc2ccc(F)cc2)n1 | n | n | 91 | n | 101 | 111 | 89 | n
CCN(CC)CCOc1cccc(C(C)C)c1 | n | n | n | n | x | n | x | x

Bioassay records as filed in PubChem.
